Activity calls are given as the source filed them. The rule behind the calls is not given here.
Assays:
Rattus norvegicus [1] = assay: Anticonvulsant activity in Wistar albino rat assessed as time spent on tonic flexion phase at 75 mg/kg by MES test (RVb = 3.12 +/- 0.31 sec); format: functional
How it was run: (§1)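 Maximal electroshock (MES) convulsion model in rats. Duration in seconds of the flexion, extensor, clonus and stupor phases was recorded, along with recovery or death. The vehicle control was 1% w/w gum acacia and phenytoin was the reference. Data are mean ± SEM, with P < 0.05 taken as significant.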

Rattus norvegicus [2] = assay: Anticonvulsant activity in Wistar albino rat assessed as time spent on clonic convulsions phase at 75 mg/kg by MES test (RVb = 16.80 +/-2.50 sec); format: functional; how it was run: as §1
Rattus norvegicus [3] = assay: Anticonvulsant activity in Wistar albino rat assessed as time spent on stupor phase at 75 mg/kg by MES test (RVb = 218.33 +/- 5.80 sec); format: functional; how it was run: as §1
Rattus norvegicus [4] = assay: Anticonvulsant activity in Wistar albino rat assessed as time spent on tonic extensor phase at 75 mg/kg by MES test (RVb = 11 +/- 0.57 sec); format: functional; how it was run: as §1
Rattus norvegicus [5] = assay: Anticonvulsant activity in Wistar albino rat assessed as time spent on tonic flexion phase at 20 mg/kg by MES test (RVb = 3.12 +/- 0.31 sec); format: functional; how it was run: as §1
Rattus norvegicus [6] = assay: Anticonvulsant activity in Wistar albino rat assessed as time spent on tonic extensor phase at 20 mg/kg by MES test (RVb = 11 +/- 0.57 sec); format: functional; how it was run: as §1
Rattus norvegicus [7] = assay: Anticonvulsant activity in Wistar albino rat assessed as time spent on clonic convulsions phase at 20 mg/kg by MES test (RVb = 16.80 +/- 2.50 sec); format: functional; how it was run: as §1
Rattus norvegicus [8] = assay: Anticonvulsant activity in Wistar albino rat assessed as time spent on stupor phase at 20 mg/kg by MES test (RVb = 218.33 +/- 5.80 sec); format: functional; how it was run: as §1
Nucleic Acid = assay: Induction of Escherichia coli DNA cleavage at 25 mg after 2 hrs using ethidium bromide staining by agarose gel electrophoresis methos; format: nucleic-acid assay
How it was run: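 Genomic DNA came from E. coli grown 24 h at 37 °C in nutrient broth. It was extracted by SDS/EDTA lysis, phenol then chloroform–isoamyl alcohol, and ethanol precipitation, and dissolved in TAE. Samples were incubated with the DNA 2 h at 37 °C, mixed 1:1 with bromophenol blue, and run on agarose in TAE at 50 V alongside a DNA marker. Gels were ethidium bromide stained 10–15 min and cleavage judged visually.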

Rattus norvegicus [9] = assay: Antidiabetic activity in Wistar albino rat assessed as reduction of fasting blood glucose level administered qd for 9 days by oral glucose tolerance test (RVb = 83.33 +/- 1.54 mg/dl); format: functional
Rattus norvegicus [10] = assay: Antidiabetic activity in Wistar albino rat assessed as reduction of blood glucose level administered qd for 9 days measured after 90 mins last post dose by oral glucose tolerance test (RVb = 135.7 +/- 2.9 mg/dl); format: functional
Rattus norvegicus [11] = assay: Antidiabetic activity in Wistar albino rat assessed as reduction of blood glucose level administered qd for 9 days by glucose oxidation method (RVb = […] +/- […] mg/dl); format: functional
Rattus norvegicus [12] = assay: Antidiabetic activity in Wistar albino rat assessed as reduction of blood glucose level administered qd for 9 days measured after 30 mins last post dose by oral glucose tolerance test (RVb = 183.2 +/- 3.68 mg/dl); format: functional
Rattus norvegicus [13] = assay: Anticonvulsant activity in Wistar albino rat assessed as time spent on stupor phase at 60 mg/kg by MES test (RVb = 218.33 +/- 5.80 sec); format: functional; how it was run: as §1
Rattus norvegicus [14] = assay: Anticonvulsant activity in Wistar albino rat assessed as time spent on clonic convulsions phase at 60 mg/kg by MES test (RVb = 16.80 +/- 2.50 sec); format: functional; how it was run: as §1
Rattus norvegicus [15] = assay: Anticonvulsant activity in Wistar albino rat assessed as time spent on tonic flexion phase at 60 mg/kg by MES test (RVb = 3.12 +/- 0.31 sec); format: functional; how it was run: as §1
Rattus norvegicus [16] = assay: Anticonvulsant activity in Wistar albino rat assessed as time spent on tonic extensor phase at 60 mg/kg by MES test (RVb = 11 +/- 0.57 sec); format: functional; how it was run: as §1
Rattus norvegicus [17] = assay: Anticonvulsant activity in Wistar albino rat assessed as time spent on tonic extensor phase at 70 mg/kg by MES test (RVb = 11 +/- 0.57 sec); format: functional; how it was run: as §1
Rattus norvegicus [18] = assay: Anticonvulsant activity in Wistar albino rat assessed as time spent on tonic flexion phase at 70 mg/kg by MES test (RVb = 3.12 +/- 0.31 sec); format: functional; how it was run: as §1
Rattus norvegicus [19] = assay: Anticonvulsant activity in Wistar albino rat assessed as time spent on clonic convulsions phase at 70 mg/kg by MES test (RVb = 16.80 +/- 2.50 sec); format: functional; how it was run: as §1
Rattus norvegicus [20] = assay: Anticonvulsant activity in Wistar albino rat assessed as time spent on stupor phase at 70 mg/kg by MES test (RVb = 218.33 +/- 5.80 sec); format: functional; how it was run: as §1
Rattus norvegicus [21] = assay: Anticonvulsant activity in Wistar albino rat assessed as time spent on tonic flexion phase at 65 mg/kg by MES test (RVb = 3.12 +/- 0.31 sec); format: functional; how it was run: as §1
Rattus norvegicus [22] = assay: Anticonvulsant activity in Wistar albino rat assessed as time spent on tonic extensor phase at 65 mg/kg by MES test (RVb = 11 +/- 0.57 sec); format: functional; how it was run: as §1
Rattus norvegicus [23] = assay: Anticonvulsant activity in Wistar albino rat assessed as time spent on stupor phase at 65 mg/kg by MES test (RVb = 218.33 +/- 5.80 sec); format: functional; how it was run: as §1
Rattus norvegicus [24] = assay: Anticonvulsant activity in Wistar albino rat assessed as time spent on clonic convulsions phase at 65 mg/kg by MES test (RVb = 16.80 +/- 2.50 sec); format: functional; how it was run: as §1
Rattus norvegicus [25] = assay: Anticonvulsant activity in Wistar albino rat assessed as time spent on tonic flexion phase at 82 mg/kg by MES test (RVb = 3.12 +/- 0.31 sec); format: functional; how it was run: as §1
Rattus norvegicus [26] = assay: Anticonvulsant activity in Wistar albino rat assessed as time spent on stupor phase at 82 mg/kg by MES test (RVb = 218.33 +/- 5.80 sec); format: functional; how it was run: as §1
Rattus norvegicus [27] = assay: Anticonvulsant activity in Wistar albino rat assessed as time spent on clonic convulsions phase at 82 mg/kg by MES test (RVb = 16.80 +/- 2.50 sec); format: functional; how it was run: as §1
Rattus norvegicus [28] = assay: Anticonvulsant activity in Wistar albino rat assessed as time spent on tonic extensor phase at 82 mg/kg by MES test; format: functional; how it was run: as §1

In the case of `COc1ccc(C2SCC(=O)N2NC(=O)CSc2nc3ccccc3[nH]2)cc1` (stereo unspecified), the Time (Rattus norvegicus [1]) is reported as 3.02 s, the Time (Rattus norvegicus [2]) is reported as 12.62 s and the Time (Rattus norvegicus [3]) is reported as 208 s. For the same molecule, the Time (Rattus norvegicus [4]) was 9.5 s.

Molecule `O=C1NC(=O)C(c2ccccc2)(c2ccccc2)N1` [PHENYTOIN] has a Time (Rattus norvegicus [5]) of 2.87 s, a Time (Rattus norvegicus [6]) of 0 s and a Time (Rattus norvegicus [7]) of 4.9 s. It also gave a Time (Rattus norvegicus [8]) of 158.6 s.

For `Oc1ccc(-c2nnc(CSc3nc4ccccc4[nH]3)o2)cc1`, the Activity (Nucleic Acid) was “inactive”, the Activity (Rattus norvegicus [9]) was 80.83 mg/dL and the Activity (Rattus norvegicus [10]) was 125 mg/dL. For the same molecule, the Activity (Rattus norvegicus [11]) was 166.2 mg/dL and the Activity (Rattus norvegicus [12]) was 167.5 mg/dL.

With `Nc1ccc(C2SCC(=O)N2NC(=O)CSc2nc3ccccc3[nH]2)cc1` (stereo unspecified) the Time (Rattus norvegicus [13]) was 210.5 s, the Time (Rattus norvegicus [14]) was 15.4 s and the Time (Rattus norvegicus [15]) was 3.15 s. It also gave a Time (Rattus norvegicus [16]) of 5.66 s.

For `Cc1ccc(C2SCC(=O)N2NC(=O)CSc2nc3ccccc3[nH]2)cc1` (stereo unspecified), the Time (Rattus norvegicus [17]) was 11 s, the Time (Rattus norvegicus [18]) was 3.12 s and the Time (Rattus norvegicus [19]) was 14.62 s. It also gave a Time (Rattus norvegicus [20]) of 207.3 s.

`O=C(CSc1nc2ccccc2[nH]1)NN1C(=O)CSC1c1ccco1` (stereo unspecified) showed a Time (Rattus norvegicus [21]) of 4.2 s, a Time (Rattus norvegicus [22]) of 5.3 s and a Time (Rattus norvegicus [23]) of 208.6 s. The Time (Rattus norvegicus [24]) was 1 s.

`O=C(CSc1nc2ccccc2[nH]1)NN1C(=O)CSC1c1ccc(Cl)cc1` (stereo unspecified) was tested, and the Time (Rattus norvegicus [1]) was 4.56 s, the Time (Rattus norvegicus [2]) was 1.36 s and the Time (Rattus norvegicus [3]) was 215.5 s. It also gave a Time (Rattus norvegicus [4]) of 12.1 s.

In the case of `O=C(CSc1nc2ccccc2[nH]1)NN1C(=O)CSC1c1c(O)ccc2ccccc12` (stereo unspecified), the Time (Rattus norvegicus [13]) is reported as 172.5 s, the Time (Rattus norvegicus [14]) is reported as 1.8 s and the Time (Rattus norvegicus [15]) is reported as 3.08 s. The Time (Rattus norvegicus [16]) was 3.98 s.

`COc1cccc(C2SCC(=O)N2NC(=O)CSc2nc3ccccc3[nH]2)c1O` (stereo unspecified) was tested, and the Time (Rattus norvegicus [25]) was 3.3 s, the Time (Rattus norvegicus [26]) was 213.8 s and the Time (Rattus norvegicus [27]) was 16.2 s. For the same molecule, the Time (Rattus norvegicus [28]) was 4.21 s.

For `O=[N+]([O-])c1ccc(-c2nnc(CSc3nc4ccccc4[nH]3)o2)cc1`, the Activity (Rattus norvegicus [9]) was 78.33 mg/dL, the Activity (Rattus norvegicus [10]) was 110 mg/dL and the Activity (Rattus norvegicus [11]) was 158.7 mg/dL. The Activity (Rattus norvegicus [12]) was 154.5 mg/dL.

— ChEMBL document CHEMBL1157848, “Derivatives of benzimidazole pharmacophore: synthesis, anticonvulsant, antidiabetic and DNA cleavage studies” (2010)
